In ChEMBL document CHEMBL2331225, “Structure-based design, synthesis and evaluation of novel anthra[1,2-d]imidazole-6,11-dione derivatives as telomerase inhibitors and potential for cancer polypharmacology” (Eur J Med Chem, 2013):
The source made the active and inactive calls. No cut-off for these calls is given here.

Columns and labels:
[1] = biological target: T1, Telomerase reverse transcriptase (Homo sapiens, UniProt O14746); assay: Inhibition of TERT transcriptional activity in human H1299 cells assessed SEAP activity at 100 uM incubated for 24 hrs by SEAP assay; type: cell-based; parameters: scale not given: the % may be the effect or the level left
Summary of the method: (§1)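 H1299 stable clones carry the hTERT promoter (−3338 to +1 bp) upstream of SEAP, introduced by electroporation and selected with G418. About 2 × 10³ cells per well were grown 24 h at 37 °C, given fresh medium, then drug for 24 h. Collected media were heated at 65 °C for 10 min, mixed with equal SEAP buffer (2 M diethanolamine, 1 mM MgCl₂, 20 mM L-homoarginine) and p-nitrophenyl phosphate at 12 mM final.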

PC-3 = assay: Growth inhibition of human PC3 cells after 48 hrs by SRB assay; type: functional, cell-based; conditions: PC-3, 48 h
Summary of the method: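 PC-3 cells were seeded in medium with 5% FBS; after 24 h a plate was fixed with 10% TCA as T₀. Vehicle (0.1% DMSO) or compound was given for 48 h, then cells were TCA-fixed, stained with 0.4% SRB in 1% acetic acid, solubilized in 10 mM Trizma base and read at 515 nm. IC₅₀ is the concentration halving the protein increase seen in controls.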

[2] = biological target: T1, Telomerase reverse transcriptase; assay: Inhibition of TERT transcriptional activity in human H1299 cells assessed SEAP activity at 10 uM incubated for 24 hrs by SEAP assay; type: cell-based; parameters: scale not given: the % may be the effect or the level left; summary of the method: as §1
[3] = Cytotoxicity against human H1299 cells assessed as cell viability at 1 uM after 48 hrs by MTT assay; type: functional; conditions: NCI-H1299, 48 h, read-out: Activity
Summary of the method: (§2)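 H1299 cells at about 2 × 10³ per well were grown 24 h at 37 °C in 5% CO₂. Compounds were dissolved in DMSO just before use and diluted into complete medium. After 48 h exposure, MTT was added for 4 h at 37 °C, then lysis buffer (20% SDS, 50% DMF) for 16 h at 37 °C. Absorbance was read at 550 nm.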

[4] = Cytotoxicity against human H1299 cells assessed as cell viability at 10 uM after 48 hrs by MTT assay; type: functional; conditions: NCI-H1299, 48 h, read-out: Activity; summary of the method: as §2
[5] = Cytotoxicity against human H1299 cells assessed as cell viability at 100 uM after 48 hrs by MTT assay; type: functional; conditions: NCI-H1299, 48 h, read-out: Activity; summary of the method: as §2
[6] = biological target: T1, Telomerase reverse transcriptase; assay: Inhibition of TERT activity in human H1299 cells homogenates incubated for 5 mins at 100 uM by TRAP assay; type: cell-free
Summary of the method: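 Telomerase-active extracts were prepared from H1299 cells, and lysate protein was measured against BSA standards. Compounds were tested in the TRAP assay, with RNase A-treated extracts as negative controls.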

[7] = biological target: T1, Telomerase reverse transcriptase; assay: Inhibition of TERT transcriptional activity in human H1299 cells assessed SEAP activity at 1 uM incubated for 24 hrs by SEAP assay; type: cell-based; parameters: scale not given: the % may be the effect or the level left; summary of the method: as §1

T1 sequence (O14746 whole entry): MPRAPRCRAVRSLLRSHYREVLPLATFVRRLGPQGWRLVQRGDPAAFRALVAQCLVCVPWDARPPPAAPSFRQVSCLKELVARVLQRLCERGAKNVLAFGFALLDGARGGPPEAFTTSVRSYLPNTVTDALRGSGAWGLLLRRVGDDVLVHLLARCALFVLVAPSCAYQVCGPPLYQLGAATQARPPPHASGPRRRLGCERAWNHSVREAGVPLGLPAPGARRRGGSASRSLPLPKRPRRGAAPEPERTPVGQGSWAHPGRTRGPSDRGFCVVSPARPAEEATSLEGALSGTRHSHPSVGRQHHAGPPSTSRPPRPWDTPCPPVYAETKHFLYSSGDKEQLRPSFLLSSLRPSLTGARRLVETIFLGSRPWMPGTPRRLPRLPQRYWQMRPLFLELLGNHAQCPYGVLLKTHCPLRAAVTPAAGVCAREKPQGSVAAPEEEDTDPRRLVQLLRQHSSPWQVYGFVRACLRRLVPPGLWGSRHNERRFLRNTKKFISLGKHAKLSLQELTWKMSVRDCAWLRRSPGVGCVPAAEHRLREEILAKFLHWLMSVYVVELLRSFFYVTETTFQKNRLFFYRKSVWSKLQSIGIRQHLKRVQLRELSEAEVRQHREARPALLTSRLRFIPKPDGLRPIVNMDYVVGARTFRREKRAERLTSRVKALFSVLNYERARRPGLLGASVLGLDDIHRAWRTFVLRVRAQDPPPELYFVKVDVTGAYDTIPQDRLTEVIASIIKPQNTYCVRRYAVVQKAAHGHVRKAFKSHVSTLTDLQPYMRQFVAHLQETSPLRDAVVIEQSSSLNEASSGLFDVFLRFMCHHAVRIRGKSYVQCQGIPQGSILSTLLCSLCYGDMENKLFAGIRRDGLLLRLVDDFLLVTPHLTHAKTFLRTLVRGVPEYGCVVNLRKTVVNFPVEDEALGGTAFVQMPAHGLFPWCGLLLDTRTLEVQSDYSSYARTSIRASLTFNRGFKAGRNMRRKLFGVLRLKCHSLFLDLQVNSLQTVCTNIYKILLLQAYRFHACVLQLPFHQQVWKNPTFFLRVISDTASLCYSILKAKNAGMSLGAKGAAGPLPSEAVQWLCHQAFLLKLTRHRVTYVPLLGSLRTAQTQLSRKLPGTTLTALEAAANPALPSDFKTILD

| SMILES | Activity [1] [%] | IC50 (PC-3) [µM] | Activity [2] [%] | viability at 1 µM [3] [%] | viability at 10 µM [4] [%] | viability at 100 µM [5] [%] | TERT inhibition (active/not active) [6] | Activity [7] [%] |
| --- | --- | --- | --- | --- | --- | --- | --- | --- |
| O=C1c2ccccc2C(=O)c2c1ccc1nc(CN3CCN(Cc4ccccc4)CC3)[nH]c21 | 0 | > 30 | 11 | 93 | 51 | 13 | inactive | 98 |
| O=C(CCCl)Nc1ccc2c(c1NC(=O)CCCl)C(=O)c1ccccc1C2=O | 0 | > 30 | 13 | 94 | 34 | 6 | inactive | 87 |
| Nc1ccc2c(c1N)C(=O)c1ccccc1C2=O | 18 | – | – | 105 | 95 | 39 | inactive | 99 |
| CC(C)N(C)Cc1nc2ccc3c(c2[nH]1)C(=O)c1ccccc1C3=O | 0 | 6.7 | 1 | 96 | 23 | 0 | inactive | 77 |
| CN(Cc1nc2ccc3c(c2[nH]1)C(=O)c1ccccc1C3=O)CC1OCCO1 | 7 | 21 | 69 | 104 | 90 | 28 | inactive | 90 |
| COc1cccc(CN(C)Cc2nc3ccc4c(c3[nH]2)C(=O)c2ccccc2C4=O)c1 | 0 | 18.7 | 78 | 97 | 98 | 9 | inactive | 105 |
| O=C1c2ccccc2C(=O)c2c1ccc1nc(CN3CCSCC3)[nH]c21 | 5 | 6.7 | 77 | 92 | 77 | 1 | inactive | 115 |
| O=C1c2ccccc2C(=O)c2c1ccc1nc(CNCc3ccccc3C(F)(F)F)[nH]c21 | 0 | > 30 | 81 | 99 | 96 | 6 | inactive | 87 |
| CN(Cc1nc2ccc3c(c2[nH]1)C(=O)c1ccccc1C3=O)Cc1c2ccccc2cc2ccccc12 | 12 | > 30 | 77 | 98 | 84 | 42 | inactive | 102 |
| O=C1c2ccccc2C(=O)c2c1ccc1nc(CN3CCOCC3)[nH]c21 | 26 | 12.4 | 97 | 90 | 71 | 13 | inactive | 102 |
| CN(C)Cc1nc2ccc3c(c2[nH]1)C(=O)c1ccccc1C3=O | 0 | 8.8 | 45 | 99 | 64 | 0 | inactive | 84 |
| O=C1c2ccccc2C(=O)c2c1ccc1nc(CN3CCSC3)[nH]c21 | 12 | 12.1 | 86 | 89 | 76 | 5 | inactive | 106 |
| O=C1c2ccccc2C(=O)c2c1ccc1nc(CN3CCN(c4ncccn4)CC3)[nH]c21 | 19 | 27.9 | 92 | 85 | 74 | 28 | inactive | 111 |
| O=C1c2ccccc2C(=O)c2c1ccc1nc(CNCc3ccc(C(F)(F)F)cc3)[nH]c21 | 2 | 7.6 | 8 | 74 | 11 | 0 | inactive | 52 |
| O=C1c2ccccc2C(=O)c2c1ccc1nc(CCl)[nH]c21 | 3 | 5.1 | 0 | 82 | 0 | 0 | inactive | 69 |
| O=C1c2ccccc2C(=O)c2c1ccc1nc(CN3CCCCCC3)[nH]c21 | 4 | 10.5 | 66 | 104 | 85 | 0 | inactive | 107 |
| O=C1c2ccccc2C(=O)c2c1ccc1nc(CN3CCN(c4ccccc4F)CC3)[nH]c21 | 0 | 16.7 | 78 | 88 | 77 | 15 | inactive | 103 |
| O=C1c2ccccc2C(=O)c2c1ccc1nc(CCCl)[nH]c21 | 8 | 5.2 | 83 | 91 | 86 | 40 | inactive | 95 |
| O=C1c2ccccc2C(=O)c2c1ccc1nc(CCN3CCN(c4ccccn4)CC3)[nH]c21 | 1 | > 30 | 63 | 98 | 93 | 57 | inactive | 88 |
| O=C1c2ccccc2C(=O)c2c1ccc1nc(CCN3CCN(c4ccccc4)CC3)[nH]c21 | 37 | > 30 | 93 | 94 | 96 | 65 | inactive | 103 |
| CCN(C)Cc1nc2ccc3c(c2[nH]1)C(=O)c1ccccc1C3=O | 0 | 7.5 | 39 | 99 | 65 | 0 | inactive | 97 |
